Common to all, as to format: functional, cell-based
The subject of experiment [1] is PBMC. In words: Inhibition of PHA-stimulated human PBMC proliferation assessed as [3H]thymidine uptake after 3 days by scintillation counting. The procedure, abridged: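 Ficoll-Hypaque-isolated human PBMC at 2 × 10^6 cells/mL in RPMI-1640 with 2% FCS, 100 µL/well, with or without 5 µg/mL PHA plus test compound. Incubated 3 days at 37 °C in 5% CO2. 3H-thymidine (1 µCi/well) was then added for 16 h, and cells were harvested onto glass-fiber filters for scintillation counting. % inhibition = (control CPM − treated CPM)/control CPM × 100. DMSO 0.1% vehicle.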

Experiment [2] has as its system PBMC. In words: Immunomodulatory activity in PHA-stimulated human PBMC assessed as inhibition of IL2 production after 3 days by enzyme immuno assay. In outline:
(§1)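 Human PBMC isolated by Ficoll-Hypaque density gradient, resuspended in RPMI-1640 with 2% FCS and penicillin/streptomycin. 2 × 10^5 cells/well cultured with PHA (5 µg/mL) plus 0, 6, 12.5, 25, 50 or 100 µM compound for 3 days. IL-2 and IFN-γ measured in the supernatants by EIA. Each point is the mean of three independent experiments.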

Experiment [3] concerns PBMC. In words: Immunomodulatory activity in PHA-stimulated human PBMC assessed as inhibition of IFN-gamma production after 3 days by enzyme immuno assay. In outline: as §1

Each structure is given as a SMILES string. Calls of active or inactive are those of the source. The rule behind the calls is not given here.

Turning to `Oc1cc(O)c2c(c1)O[C@@]1(c3ccc(O)c(O)c3)Oc3cc(O)c4c(c3[C@@H]2[C@H]1O)O[C@H](c1ccc(O)c(O)c1)[C@H](O)[C@@H]4c1c(O)cc(O)c2c1O[C@H](c1ccc(O)c(O)c1)[C@H](O)C2`, the outcome in experiment [1] was inactive.

For `Oc1cc(O)c2c(c1)O[C@H](c1ccc(O)c(O)c1)[C@H](O)[C@H]2c1c(O)cc(O)c2c1O[C@@]1(c3ccc(O)c(O)c3)Oc3cc(O)c4c(c3[C@@H]2[C@H]1O)O[C@H](c1ccc(O)c(O)c1)[C@H](O)[C@@H]4c1c(O)cc(O)c2c1O[C@H](c1ccc(O)c(O)c1)[C@H](O)C2`, in experiment [1], the outcome was inactive.

Turning to `Oc1cc(O)c2c(c1)O[C@H](c1ccc(O)c(O)c1)[C@H](O)C2`, the outcome in experiment [1] was inactive.

Take `Oc1cc(O)c2c(c1)O[C@@]1(c3ccc(O)c(O)c3)Oc3cc(O)c4c(c3[C@@H]2[C@H]1O)O[C@H](c1ccc(O)c(O)c1)[C@@H](O)C4` [PROANTHOCYANIDIN A1]: the Activity entry in experiment [2] and in experiment [3] was “Dose-dependent effect” in each case. The IC50 in experiment [2] (72 h) was found to be 25 µM; in experiment [1] it was 30.6 µM; in experiment [3] (72 h), 5.1 µM.

Consider `Oc1cc(O)c2c(c1)O[C@@]1(c3ccc(O)c(O)c3)Oc3cc(O)c4c(c3[C@@H]2[C@H]1O)O[C@H](c1ccc(O)c(O)c1)[C@H](O)C4`, for which the result in experiment [1] was inactive.

On to `Oc1cc(O)c2c(c1)O[C@H](c1ccc(O)c(O)c1)[C@H](O)[C@H]2c1c(O)cc(O)c2c1O[C@H](c1ccc(O)c(O)c1)[C@H](O)C2`, for which the result in experiment [1] was inactive.

Turning to `Oc1cc(O)c2c(c1)O[C@@]1(c3ccc(O)c(O)c3)Oc3cc(O)c4c(c3[C@@H]2[C@H]1O)O[C@@]1(c2ccc(O)c(O)c2)Oc2cc(O)c3c(c2[C@@H]4[C@@H]1O)O[C@H](c1ccc(O)c(O)c1)[C@H](O)C3`, the result in experiment [1] was inactive.

One may read the IC50 as the concentration at which inhibition is half-maximal.

The values are drawn from ChEMBL document CHEMBL1148118, “Immunomodulatory proanthocyanidins from Ecdysanthera utilis” (J Nat Prod, 2002).
